# Bioassay records (PubChem)
# The list is not random: actives were taken first. Their share in the collection is about 4.5%.
# GPR7 antag: antagonists of human GPR7 (neuropeptides B/W receptor 1) | P48145 | GPR7-expressing cells, fluorescence antagonist assay | inhibition, % at 4.4 µM | 1.1% of 290,000 active | AID 1861; in the data active means inhibition above about 16%, passing the limit was not always enough;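 further: cells stimulated with the agonist NPW; 0% = agonist with vehicle and 100% = vehicle without agonist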
# Target sequence (P48145 whole entry, looked up): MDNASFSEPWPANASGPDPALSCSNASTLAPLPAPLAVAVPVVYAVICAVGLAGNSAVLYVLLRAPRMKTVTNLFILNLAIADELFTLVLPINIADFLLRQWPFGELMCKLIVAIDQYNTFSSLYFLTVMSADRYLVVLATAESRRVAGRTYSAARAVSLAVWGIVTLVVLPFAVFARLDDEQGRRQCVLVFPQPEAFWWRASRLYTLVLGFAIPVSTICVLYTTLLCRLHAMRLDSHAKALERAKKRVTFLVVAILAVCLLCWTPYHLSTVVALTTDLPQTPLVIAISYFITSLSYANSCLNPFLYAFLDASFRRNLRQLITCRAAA
# OX1R antag-1: antagonists of human orexin 1 receptor | O43613 | CHO/OX1R cells, Fluo-8 calcium fluorescence, orexin A | inhibition, % at 5 µM | 0.43% of 330,000 active | AID 434989;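 active means inhibition above its plate's threshold, mean inhibition of all tested compounds on the plate plus 3 SD, cut at about 37% in these data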;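 further: 0% = orexin A challenge wells and 100% = SB-334867-A antagonist wells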
# TAAR1 ag: human TAAR1 agonism; Q96RJ0; CHO RD-HGA16 TAAR1, Fluo-8 calcium fluorescence; vehicle wells 0%, saturating PEA agonist 100%; activation, % at 3 µM; 0.99% of 360,000 active;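 active means activation above the mean activation of all test compounds in the run plus 3 SD, cut at about 38% in these data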
# Target sequence (Q96RJ0 whole entry, looked up): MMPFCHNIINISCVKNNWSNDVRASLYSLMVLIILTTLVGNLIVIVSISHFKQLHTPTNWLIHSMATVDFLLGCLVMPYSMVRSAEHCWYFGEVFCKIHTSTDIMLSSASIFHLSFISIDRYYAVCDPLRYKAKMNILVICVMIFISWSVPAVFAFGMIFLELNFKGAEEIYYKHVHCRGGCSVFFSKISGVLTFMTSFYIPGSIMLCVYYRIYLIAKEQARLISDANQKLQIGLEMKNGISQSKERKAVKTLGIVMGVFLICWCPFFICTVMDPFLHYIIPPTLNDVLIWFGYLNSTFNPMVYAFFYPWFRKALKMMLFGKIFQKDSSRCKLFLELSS
#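 Signal – calcium-sensitive Fluo-8 signal, excitation 470-495, emission 515-575 nm · System – RD-HGA16 (CHO) cells co-expressing Gα16 and hTAAR1 · Incubation – 17-24 h seeding, 75 min 37 °C dye, 30 min RT · Compound dosing – 3 µM single concentration · Repeats – no replicates (n 1)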
# OX1R antag-2: OX1R (human) antagonism; O43613; OX1R-expressing cells, FRET antagonist read-out; inhibition, % at 6.6 µM; 1.8% of 330,000 active; in the data active means inhibition mostly above about 38%, no sharp cut-off; inactive means mostly below about 40%;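 further: 0% = agonist challenge alone and 100% = reference antagonist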
# TAAR1 antagonist: antagonists of human TAAR1; Q96RJ0; inhibition, % at 3 µM; CHO RD-HGA16 TAAR1, Fluo-8 calcium fluorescence, antagonist; 1.5% of 360,000 active;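 active means inhibition above a per-plate cutoff, the mean inhibition of test compounds on that plate plus 3 SD, cut at about 49% in these data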;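 further: 0% = DMSO plus EC80 beta-PEA response and 100% = DMSO alone without agonist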
#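 Test system – hTAAR1-expressing CHO RD-HGA16 cells, Gα16-coupled · Reagent – β-PEA at EC80 concentration, post-compound challenge · Compound dosing – 3 µM, single point · Timing – 140 s kinetic read after compound, 140 s after agonist · Detection – Fluo-8 intracellular calcium dye fluorescence, real-time kinetic reads · Control set – DMSO and EC80 PEA controls · Repeats – n of 1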
# CHO parental Ca: counter-screen: ATP calcium response change in parental CHO cells | AID 463079 | parental CHO-K1, ATP-induced calcium, Fluo-8 fluorescence | inhibition, % at 5.6 µM | 0.63% of 330,000 active;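 active means inhibition above that plate's mean sample inhibition plus 3 SD, cut at about 26% in these data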;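 further: 0% = ATP-challenged DMSO wells and 100% = DMSO wells without ATP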
#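 material = parental CHO cells | also added = ATP as calcium-mobilizing challenge | dosing = single point at 5.6 µM | detection = intracellular calcium via Fluo-8 no-wash fluorescent dye | read-out = % inhibition | benchmarks = low control ATP plus DMSO, high control DMSO only | repeats = one well per compound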
# GPR7 antag conf: confirmation of human GPR7 antagonists. inhibition, % at 4.4 µM. GPR7-expressing cells, calcium fluorescence antagonist mode. shares compounds with GPR7 antag. 52% of 2,400 active. AID 1952; in the data active means inhibition above about 24%;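 further: stimulated with the GPR7 agonist NPW; 0% = agonist plus vehicle and 100% = vehicle alone without agonist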
# MCHR1 antagonist: MCHR1 (human) antagonism in GPR7 counter-screen. shares compounds with GPR7 antag. MCHR1-expressing cells, fluorescence antagonist assay. inhibition, % at 4.4 µM. 62% of 2,400 active. AID 2148; in the data active means inhibition above about 22%;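 further: 0% = vehicle with agonist and 100% = vehicle without agonist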
# An asterisk follows results filed as active; nt = no result shown.
SMILES,GPR7 antag,OX1R antag-1,TAAR1 ag,OX1R antag-2,TAAR1 antagonist,CHO parental Ca,others
O=[N+]([O-])c1nccn1CC(O)CN1CC1 (configuration not stated),nt,nt,19.8,nt,-27.9,nt,
Oc1ccccc1-[n+]1c(-c2ccccc2)cc(-c2ccccc2)cc1-c1ccccc1,nt,-23.1,7.7,8.7,50.8*,-7.7,
O=C(NCCN1CCC2(CC1)C(=O)NCN2c1cccc(F)c1)c1ccc2ccccc2c1,nt,nt,82.8*,nt,106.4*,nt,
CC(C)(C)C(=O)O[C@H]1CC[C@@]2(C)C(=CC(=O)C3C2CC[C@]2(C)C(=O)[C@@H](F)CC32)C1 (some centres not stated),nt,-17.0,-0.4,13.2,-2.6,-16.1,
CN1/C(=C\C=C\C2=[N+](C)c3ccc4ccccc4c3C2(C)C)C(C)(C)c2ccccc21,87.5*,103.0*,nt,-3.7,nt,97.5*,GPR7 antag conf=101.6*;MCHR1 antagonist=104.2*
CCOc1ccccc1CNCCc1ccc2c(c1)OCO2,5.9,-29.5,0.3,14.4,-10.4,-15.6,
COc1ccccc1-n1c(O)c(/C=C2\C=Nc3ccccc32)c(=O)[nH]c1=O,29.3*,-8.4,7.5,22.1,-7.4,-1.3,GPR7 antag conf=39.1*;MCHR1 antagonist=53.0*
CCN(CC)C(=O)c1ccc(NC(=O)c2ccc(-n3cncn3)c([N+](=O)[O-])c2)cc1,nt,-15.2,0.5,63.9*,-10.7,-5.0,
CN1C2CCC1C(C(=O)Oc1ccccc1)C(c1ccc(Cl)cc1)C2 (configuration not stated),nt,nt,3.5,nt,14.9,nt,
Cc1nc2cc(C(F)(F)F)ccc2n1C1CCN(Cc2nnnn2Cc2cccs2)CC1,32.2*,43.4*,28.1,-1.0,30.6,61.3*,GPR7 antag conf=46.5*;MCHR1 antagonist=38.2*
CN1CC[C@@H]2CN[C@H](c3ccccc3)C[C@@H]21,nt,nt,0.0,nt,-7.3,nt,
CCOC(=O)CNC(=O)N1Cc2cc(N3CCOCC3)ccc2-n2nncc2C1,nt,nt,-0.3,nt,-3.5,nt,
Cc1ccc(C(=O)N[C@@H](C)CN2C3=NC[C@H](Cc4ccccc4)N3C[C@H]2Cc2ccc(O)cc2)cc1Br,nt,46.6*,nt,15.8,nt,41.8*,
COc1ccc(OC(=O)N(C)C[C@H]2OCc3cnnn3CCCC(=O)N([C@@H](C)CO)C[C@@H]2C)cc1,nt,nt,2.7,nt,-18.7,nt,
Cc1ccccc1-[n+]1c(-c2ccccc2)cc(-c2ccccc2)cc1-c1ccccc1,nt,15.0,9.2,45.0,37.5,54.2*,
CCN(CC)C(=O)c1ccc(NC(=O)c2cccc(C(F)(F)F)c2)cc1,-9.3,-20.6,0.6,31.4,19.4,7.5,
O=C(NC(=C(Cl)Cl)P(=O)(c1ccccc1)c1ccccc1)c1ccccc1,-8.5,-4.0,0.6,69.0*,10.9,-18.3,
CC1(C)C[C@H]2C=C(C=O)[C@]3(C=O)C[C@]3(C)[C@H]2C1,3.7,39.6*,1.3,6.4,-7.5,69.0*,
COC(=O)C(O)(c1ccc(N(C)C(=O)c2ccc(Cl)c(Cl)c2)cc1)C(F)(F)F (configuration not stated),33.0*,-4.3,4.7,20.2,16.1,-14.2,GPR7 antag conf=29.8*;MCHR1 antagonist=-3.0
C[N+]1=C(/C=C/Nc2ccccc2)C(C)(C)c2ccccc21,-0.1,21.5,1.4,6.5,15.9,44.5,
COc1ccc(-c2cc(-c3ccccc3)[n+](C)c(-c3ccccc3)c2)cc1,32.7*,-18.3,6.5,21.2,12.5,-17.2,GPR7 antag conf=41.6*;MCHR1 antagonist=38.1*
Cc1ccc(Cn2nc(C(=O)Nc3ccc(Br)cc3)cc2C)cc1,31.1,-3.3,0.8,33.4,-17.3,50.0*,
COc1ccc(C(c2nnnn2-c2ccc3c(c2)OCCO3)N2CCC3(CC2)C(=O)NCN3c2ccccc2)cc1 (configuration not stated),nt,nt,0.7,nt,18.8,nt,
[O-]c1ccccc1-[n+]1c(-c2ccccc2)cc(-c2ccccc2)cc1-c1ccccc1,nt,44.6,3.1,16.2,29.0,47.9*,
CCOc1ccc(Cl)cc1CNCCc1ccc(F)cc1,32.6*,-34.9,15.3,8.8,-6.2,-28.2,GPR7 antag conf=30.0*;MCHR1 antagonist=28.8*
SMILES,GPR7 antag,OX1R antag-1,TAAR1 ag,OX1R antag-2,TAAR1 antagonist,CHO parental Ca,others
CC(C)OC(=O)C1C(c2ccc(I)cc2)CC2CCC1N2C (configuration not stated),nt,nt,1.7,nt,-12.6,nt,
COc1cc(C2(C#N)CCN(C)CC2)cc(OC)c1OC,nt,nt,4.1,nt,-4.0,nt,
COc1ccc(-n2nnnc2C(CCc2ccccc2)N2CCC3(CC2)C(=O)NCN3c2ccccc2)cc1 (configuration not stated),nt,nt,-0.9,nt,-19.6,nt,
CN1CC[C@@]2(C)c3cc(O)ccc3N(C)C2O1 (some centres not stated),nt,2.9,nt,59.6*,nt,-2.2,
COC1CC2C=C(C)C=CC=CC(=O)NC(c3ccccc3)CC=CCCC(O)CC(=O)C2=C1O (configuration not stated),nt,nt,7.1,nt,84.0*,nt,
CC1C=CCCC12C(=O)NC(=O)NC2=O (configuration not stated),nt,nt,6.2,nt,-8.3,nt,
COc1cc(C2c3cc4c(c(O)c3CC3COC(=O)C32)OCO4)cc(OC)c1OC (configuration not stated),nt,nt,15.4,nt,49.6*,nt,
OC(c1cccc(Cl)c1)(c1cccc(Cl)c1)C1CN2CCC1CC2 (configuration not stated),33.6*,-19.0,11.9,3.9,29.6,-0.8,GPR7 antag conf=43.6*;MCHR1 antagonist=50.6*
O=[N+]([O-])c1ccc(O)c([N+](=O)[O-])c1,nt,2.9,4.5,68.9*,-27.1,-1.7,
Fc1ccc2nc(-c3ccc(CN4CCC(n5nnc6ccccc65)CC4)cc3)c(-c3ccccc3)nc2c1,nt,nt,-0.8,nt,45.0,nt,
O=C1NCCCCC1(Cl)Cl,nt,nt,2.1,nt,-23.9,nt,
COC(=O)C1CC(OC(C)=O)C(=O)[C@H]2C1(C)CC[C@H]1C(=O)OC(c3ccoc3)CC12C (some centres not stated),nt,nt,0.2,nt,14.0,nt,
COc1ccc(-[n+]2c(-c3ccccc3)cc(-c3ccc(C)cc3)cc2-c2ccccc2)cc1,72.4*,18.4,6.5,26.7,10.9,44.7*,GPR7 antag conf=69.5*;MCHR1 antagonist=65.2*
N#Cc1ccc2nc(-c3ccc(CN4CCC(n5c(=O)[nH]c6ccccc65)CC4)cc3)c(-c3ccccc3)nc2c1,nt,nt,2.2,nt,61.3*,nt,
